# Rows were chosen to be rich in hits. Some 3.9% of all compounds tested hit in one or more screens of this group.
# CHOP inh: CHOP inhibition in unfolded protein response; CHO-K1 CHOP-promoter luciferase, tunicamycin-induced, 15-18 h; inhibition, % at 10 µM; hit rate 3.8% among 220,000; AID 2732;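 active = compounds that reduced the stress-induced luciferase reporter signal by more than about 70% of percent inhibition, limit read from the data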;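 also: 0% = tunicamycin plus vehicle and 100% = wells without tunicamycin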
# UPR CHOP act: activators of apoptotic arm of unfolded protein response (CHOP). AID 449763. hit rate 0.34% among 330,000. activation, % at 10 µM. CHO-CHOP luciferase reporter, UPR activation, luminescence; percent of tunicamycin response over DMSO baseline;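 active = at 10 µM dose, activation of 40% or more, normalized to positive control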;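 also: 100% = tunicamycin at 10 µg/mL and 0% = DMSO alone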
#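 Test system: CHO CHOP reporter cells. Input: 500 CHO-CHOP cells per well. Medium: F12 with 10% FBS. Technique: luciferase luminescence. Measure: percent activation relative to tunicamycin control. Dosing: 10 µM compound, 0.5% DMSO. Timing: 16-18 h cell attachment, then 6 h compound exposure, 37 °C.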
# 697 NFkB inh: inhibitors of the PMA/ionomycin-induced NF-kB reporter in 697 B cells. 697 B-cell NF-kB luciferase reporter, 16 h. hit rate 0.33% among 330,000. inhibition, % at 4 µM; in the data active = inhibition above about 35%
# XBP1 UPR activ: activators of adaptive arm of unfolded protein response (XBP1) | AID 463104 | activation, % at 20 µM | hit rate 0.33% among 330,000 | CHO-XBP1 luciferase reporter, IRE1-XBP1 UPR activation, luminescence; percent of tunicamycin response, DMSO as zero;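 active = versus positive control, 20 µM dose yields 30% or more activation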;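 also: 100% = tunicamycin at 10 µg/mL and 0% = DMSO only wells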
#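 Test system: CHO-XBP1 luciferase reporter cells | Buffer or medium: Serum-containing F12 medium, 10% FBS | Schedule: 6 h compound exposure at 37 °C, 5% CO2 | Detection: Steady-Glo luciferase glow luminescence, 10 min after reagent addition | Read-out basis: Activation, % of tunicamycin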
# Jurkat NFkB inh: lowers PMA/ionomycin-induced NF-kB signal in Jurkat cells; PMA/ionomycin-induced NF-kB luciferase reporter, luminescence; inhibition, % at 4 µM; hit rate 0.53% among 330,000; AID 435003; in the data active = inhibition above about 50%
# Gli-Sufu antag: blocks Gli-Sufu signaling in a luciferase reporter; inhibition, % at 5 µM; hit rate 0.74% among 340,000; Sufu-KO-LIGHT fibroblasts, Gli luciferase reporter luminescence;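 active = inhibition above about 55%, limit read from the data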;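 also: 0% = DMSO-treated cells and 100% = wells with medium but no cells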
# Active calls of the source: *; . = not tested or not shown; ! = not active in a repeat.
SMILES,CHOP inh,UPR CHOP act,697 NFkB inh,XBP1 UPR activ,Jurkat NFkB inh,Gli-Sufu antag
Clc1cccc(-c2ccnc3nc(-n4cccc4)nn23)c1,76*,-1,2,1,4,5
CC(C)NS(=O)(=O)c1ccc(OCC(=O)Nc2ccc3c(c2)OCO3)c(Cl)c1,70*,-1,6,0,-5,7
O=C(CN1C(=O)NC2(CCCC2)C1=O)NNC(=O)c1ccc(Cl)cc1,.,1,12,1,-4,-2
O=c1[nH]c(CSc2nc3ccccc3s2)nc2ccccc12,-13,3,-23,7,-17,-24
COc1ccccc1C(=O)N/C(=C\c1ccc(Br)cc1)C(=O)NCCC(=O)O,17,-2,-23,-5,-25,-5
O=C(COC(=O)CCC(=O)c1cccs1)Nc1ccccc1C(F)(F)F,.,-1,5,0,-10,3
CC1=CC(C)(C)N(C(=O)CCl)c2cc(C)ccc21,59,-2,20,3,14,7
O=C1CN(C(=O)COc2cccc(F)c2)c2ccccc2N1,21,2,22,0,2,.
CC(C)NC(=O)COc1coc(CN2CCN(Cc3ccccc3)CC2)cc1=O,.,2,3,-1,10,-13
COc1cccc(-c2csc3nnc(SCC(=O)c4ccc(NC(C)=O)cc4)n23)c1,79*,1,28,-1,7,0
CN1CCN(C2CCN(Cc3ccc(O)c4ncccc34)CC2)CC1,.,-1,-34,-1,-6,2
Cc1ccc(NC(=O)NCC2CCN(Cc3cccc(Cl)c3)CC2)cc1Cl,89*,2,0,-3,9,-2
CCCc1nnc(NC(=O)CCC(=O)N2CCN(Cc3ccc(Cl)cc3)CC2)s1,.,0,-46,-7,16,20
CSc1ncc(CN2CCc3c([nH]c4ccccc34)C2c2cccc(O)c2)cn1 (centres undefined),86*,0,-28,3,-2,26
CC(Sc1nc2ccccc2c(=O)n1C)C(=O)Nc1ccc2c(c1)OCCO2 (centres undefined),.,4,-65,-1,30,33
Cc1nc(N2CCN(c3ccccc3)CC2)[nH]c(=O)c1CCC(C)C,15,3,8,1,3,3
CC1=CC(C)(C)Nc2ccc(C)cc21,15,-2,-28,-2,-12,-20
Oc1ccc(-c2csc(Nc3ncccn3)n2)cc1O,-20,.,.,.,.,15
COc1cccc(N(CC(=O)NC2CCCCC2)C(=O)CCCC(=O)Nc2ccccn2)c1,.,-1,-7,-6,9,-24
Cc1cc(N/N=C/c2ccccc2O)nc(-c2ccccc2O)n1,75*,4,-17,4,-25,36
O=C(NCC1(c2ccccc2)CCCC1)c1ccc(Br)cc1,74*,1,6,-1,6,-1
O=C(N/N=C1/C(=O)c2cccc3cccc1c23)c1ccc(Cl)cc1,72*,10,1,4,4,-16
COC(=O)c1c(NC(NC(=O)C(C)(C)C)C(Cl)(Cl)Cl)sc2c1CCC2 (centres undefined),78*,-3,-6,-3,0,14
O=S(=O)(Nc1nc2ccccc2nc1Nc1ccc(N2CCOCC2)cc1)c1cc(Cl)ccc1Cl,74*,1,-14,-3,-1,29
Cc1cccc(C)c1NC(=O)c1cccc2c1-c1ccccc1C2=O,78*,2,6,2,11,-1
SMILES,CHOP inh,UPR CHOP act,697 NFkB inh,XBP1 UPR activ,Jurkat NFkB inh,Gli-Sufu antag
CC(C(=O)N1CCN(c2ccc(Cl)cc2)CC1)c1ncc(C(F)(F)F)cc1Cl (centres undefined),71*,0,5,-3,7,3
CCc1ccn2cc(-c3ccc4c(c3)OCO4)nc2c1,78*,-10,-79,-10,24,0
Cc1ccc(NC(=O)Cn2c(=O)c3cccn3c3ccccc32)cc1,.,-1,-10,15,3,5
N#C/C(=C\c1ccc(Sc2nc3ccccc3[nH]2)o1)c1ccccc1,57,2,-23,1,12,4
CCN(Cc1ccccc1)C(=O)CCc1nc(-c2ccc(C)cc2)no1,71*,1,6,-1,-9,8
CN(C)c1ccc(/C=N/NC(=O)CN2CCN(c3ccc(F)cc3)CC2)cc1,82*,4,8,2,11,.
CC1CCN(S(=O)(=O)c2ccc(NC(=O)C3CCCCC3C(=O)O)cc2)CC1 (centres undefined),.,.,.,.,.,-2
CCc1cc(C(=O)OC)c(NC(=O)CC2Nc3cc(C)c(C)cc3NC2=O)s1 (centres undefined),103*,3,-5,1,3,-1
O=C(CC1CCCCC1)Nc1nc2ccccc2s1,23,7,-182,13,-106,-81
CCCCn1c(Nc2ccccc2)nc2ccccc21,22,0,16,0,-13,7
COCC(C)NC(=O)CCS(=O)(=O)c1nc(-c2ccc(OC)cc2)cc(C(F)(F)F)n1 (centres undefined),-88,1,18,-9,6,19
COc1ccc(C2SCC(=O)N2CC23CC4CC(CC(C4)C2)C3)cc1 (centres undefined),86*,0,-10,0,10,0
CC(=O)NC(c1ccccc1)c1cc(Cl)c2cccnc2c1O (centres undefined),.,0,-35,1,0,27
CCOC(=O)c1c(C)[nH]c(N=Nc2ccccc2Cl)c1C,-37,4,-90,4,-74,-48
CCOC(=O)c1c(C)c(C(=O)Nc2cc(OC)ccc2OC)c(C)n1CC,.,.,.,.,.,0
CCN(CCc1ccccc1)c1ccc2c(c1)C1CC2CCN1C(=O)OCc1ccccc1 (centres undefined),.,.,.,.,.,1
COC(=O)c1c(-c2cccs2)csc1NC(=O)CN1CCOCC1,74*,-2,-27,0,-7,5
Cc1[nH]c2ccc(F)cc2c1CCN(Cc1ccco1)C(=S)NC(C)(C)C,81*,4,-11,-5,4,6
CN(C)C=Nc1ccc2nc3c(cc2c1)[nH]c1ccccc13,.,6,-96,-2,-117,-36
Cc1cc2ncn(C(=O)c3c(-c4c(Cl)cccc4Cl)noc3C)c2cc1C,74*,-3,17,-2,-9,-9
N#C/C(=N/Nc1ccc(OC(F)(F)F)cc1)C(N)=S,74*,11,-61,5,-39,61*
CC(=O)C1=C(C)NC(SCSc2ccccc2)=C(C#N)C1c1cccnc1 (centres undefined),5,0,-22,1,-1,2
CCOc1ccc(Nc2nc(NCC3CCCO3)c3ccccc3n2)cc1 (centres undefined),20,5,-132,8,46,71*

# From PubChem
